According to paper PMC12413468 (Communications Biology, 2025):

Assays:
[1] = system: 3xFLAG-OSR1 / endogenous TSC22D1; assay type: binding, human; conditions: HEK293T cells, 50 µM CCT blocking peptide, n = 3
Outline: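 HEK293T cells were grown in DMEM with 10% FBS and expressed 3xFLAG-OSR1. Endogenous TSC22D1 was co-immunoprecipitated and detected by immunoblot. Three independent experiments.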

[2] = system: TSC22D family mRNA in HDMEC; test: qPCR of TSC22D family members in HDMEC; assay type: cell-based, human; conditions: 1 µM WNK463, 14 hours, two replicates
[3] = system: A549 cells stably expressing TSC22D1-mNeonGreen; test: TSC22D1-mNeonGreen localization, A549 cells; assay type: cell-based, human; conditions: A549, WNK463 1 µM, 24 h
Outline: (§1)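 Stable lines came from a lentiviral vector carrying long-isoform TSC22D1 with a C-terminal mNeonGreen tag, transfected with Lipofectamine 3000. Cells were puromycin-selected and sorted by flow cytometry. Pan-WNK inhibitor was applied at 1 µM for 24 h. Cells on coverslips were fixed (4% PFA, 15 min, RT), permeabilised (0.1% Triton X-100, 4.5 min), blocked with 10% goat serum, stained with antibodies and Alexa secondaries (1:500), mounted with DAPI and imaged by confocal microscopy. In A549, endogenous OSR1 was co-stained.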

[4] = system: Cavin1 Tyr156 phosphorylation in HDMEC; test: Cavin1 Tyr156 phosphorylation, immunoblot in HDMEC; assay type: cell-based, human; conditions: WNK1 siRNA 72 h or WNK463 1 µM 18 h
Outline: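 HDMEC were grown in MCDB 131 with 10% FBS, 10 mM L-glutamine, 10 ng/ml EGF, 1 ug/mL hydrocortisone and penicillin/streptomycin, at 37 °C and 5% CO2. Lysates were made directly in SDS/β-mercaptoethanol sample buffer and immunoblotted for phospho-Cavin1 Tyr156 and total Cavin1. Data are means ± SEM; unpaired two-tailed t-test.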

[5] = system: phospho-SPAK Ser373/phospho-OSR1 Ser325 in HDMEC; test: phospho-SPAK/phospho-OSR1 immunoblot in HDMEC; assay type: cell-based, human; conditions: WNK463 1 µM 18 h, unlike OSR1
Outline: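 Endothelial cells (HDMEC) were kept in MCDB 131 with 10% FBS, 10 mM L-glutamine, 10 ng/ml EGF, 1 ug/mL hydrocortisone and antibiotics, at 37 °C and 5% CO2. Pan-WNK inhibitor was given at 1 µM for 18 h. Cells were harvested in SDS/DTT/β-mercaptoethanol sample buffer, then immunoblotted with an antibody recognising phospho-SPAK Ser373/phospho-OSR1 Ser325. Results are means ± SEM, compared by unpaired two-tailed t-test.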

[6] = system: HEK293T cells stably expressing TSC22D1-mNeonGreen; test: TSC22D1-mNeonGreen localization, HEK293T cells; assay type: cell-based, human; conditions: WNK463 1 µM, 24 h, confocal microscopy, n=1
Outline: as §1

Molecule | association of endogenous TSC22D1 with 3xFLAG-OSR1 [1] | mRNA amounts of TSC22D family members [2] | TSC22D1 puncta ([3]; confocal microscopy, n = 3) | localization of endogenous OSR1 ([3]; immunofluorescence) | total Cavin1 protein amount [4] | phosphorylation of SPAK [5] | TSC22D1 puncta [6]
NH3^+-SAGRRFIVSPVPE-COO^− [SAGRRFIVSPVPE (WT)] | prevented their association |  |  |  |  |  | 
CC(C)(C)NC(=O)c1cncn1C1CCN(c2ccc(-c3nnc(C(F)(F)F)o3)cn2)CC1 [WNK463] |  | altered mRNA amounts of TSC22D family members | induced TSC22D1 puncta | colocalized in puncta with tagged TSC22D1 | little change | resistant | induced TSC22D1 puncta
